Experimental data from ChEMBL document CHEMBL4145466, “Design, synthesis, and biological evaluation of novel combretastatin A-4 thio derivatives as microtubule targeting agents” (Eur J Med Chem, 2018).
Activity calls are given as the source filed them. The rule behind the calls is not given here.

Legend:
SK-OV-3 [1] = assay: Induction of apoptosis in human SKOV3 cells assessed as increase in histone-associated DNA fragments in oligonucleosomes at 0.1 uM after 24 hrs by ELISA; assay type: functional, cell-based
Method in brief: (§1)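 Cells (2 × 10^4) were incubated for 24 h at 0.1, 0.5 or 1 µM, lysed and centrifuged. Supernatants went onto a streptavidin plate with anti-histone-biotin and anti-DNA-peroxidase for 2 h, followed by ABTS for 30 min and a reading at 405 nm. Nucleosome content was expressed as an enrichment factor, as mean ± SD of three experiments.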

A-431 [2] = assay: Induction of apoptosis in human A431 cells assessed as increase in histone-associated DNA fragments in mononucleosomes at 0.1 uM after 24 hrs by ELISA; assay type: functional, cell-based; method in brief: as §1
A-431 [3] = assay: Cell cycle arrest in human A431 cells assessed as accumulation of cells at G2/M phase at 0.1 to 1 uM after 24 hrs by propidium iodide staining-based FACS analysis; assay type: functional
Method in brief: (§2)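 Cells were seeded at 5 × 10^5 per well in DMEM with 10% FBS and left overnight, then exposed to 0.1, 0.5 or 1 µM for 24 h. DMSO served as the negative control and 50 nM camptothecin as the positive control. Cells were trypsinized, fixed in 70% ethanol for 30 min at 4 °C, stained with 50 µg/mL PI plus 100 µg/mL RNase A for 30 min in the dark, and analysed by flow cytometry. Results are mean ± SD of three experiments, compared by ANOVA with Dunnett's test.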

A-431 [4] = assay: Cytotoxicity against human A431 cells after 48 hrs by MTT assay; assay type: functional, cell-based; conditions: A-431, 48 h
Method in brief: (§3)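 Cells in DMEM with 10% FBS were plated at 2 × 10^4 per well and left overnight, then treated for 48 h at 0.6–20 µM (six concentrations) from 10 mM DMSO stocks. MTT was added for 2 h, and formazan was dissolved in DMSO and read at 570 nm. Viability was expressed as % of control, with IC50 taken from dose-response curves. Results are mean ± SD of three independent experiments.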

MDA-MB-231 [5] = assay: Induction of apoptosis in human MDA-MB-231 cells after 24 hrs by FITC Annexin V/propidium iodide staining-based FACScan flow cytometric analysis; assay type: functional, cell-based
Method in brief: (§4)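 After 24 h of compound exposure, 1 × 10^6 cells were labelled with annexin V-FITC and PI for 15 min at 25 °C in the dark. They were read on a FACScan with 488 nm excitation, detecting FITC at 525 nm and PI at 620 nm. Results are mean ± SD of three independent experiments, with Dunnett's test against control.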

HeLa [6] = assay: Cytotoxicity against human HeLa cells after 48 hrs by MTT assay; assay type: functional, cell-based; method in brief: as §3
Tubulin [7] = assay: Inhibition of tubulin polymerization in human HaCaT cells assessed as perturbation in cytoskeleton structure at 1 uM after 24 hrs by ELISA; assay type: cell-based
A-431 [8] = assay: Induction of apoptosis in human A431 cells after 24 hrs by FITC Annexin V/propidium iodide staining-based FACScan flow cytometric analysis; assay type: functional, cell-based; method in brief: as §4
Tubulin [9] = assay: Inhibition of tubulin polymerization in human HaCaT cells assessed as perturbation in cytoskeleton structure at 1 uM after 24 hrs by Hoechst 33258/FITC staining-based […]; assay type: cell-based
Method in brief: (§5)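 Cells seeded at 12.5 × 10^4 per well and exposed to 1 µM compound for 24 h. Nuclei were stained with Hoechst 33258 (10 µg/mL, 30 min, 37 °C), then fixed in 4% formaldehyde/PBS (15 min, RT). Cells were permeabilized with 1% Triton X-100, blocked with 2% BSA/PBS for 1 h, and incubated with anti-α-tubulin-FITC (1:50) overnight at 4 °C. Imaged by fluorescence microscopy.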

SK-OV-3 [10] = assay: Induction of apoptosis in human SKOV3 cells after 24 hrs by FITC Annexin V/propidium iodide staining-based FACScan flow cytometric analysis; assay type: functional, cell-based; method in brief: as §4
MCF7 [11] = assay: Induction of apoptosis in human MCF7 cells after 24 hrs by FITC Annexin V/propidium iodide staining-based FACScan flow cytometric analysis; assay type: functional, cell-based; method in brief: as §4
MDA-MB-231 [12] = assay: Induction of apoptosis in human MDA-MB-231 cells assessed as increase in histone-associated DNA fragments in oligonucleosomes at 0.1 uM after 24 hrs by ELISA; assay type: functional, cell-based; method in brief: as §1
HeLa [13] = assay: Induction of apoptosis in human HeLa cells assessed as increase in histone-associated DNA fragments in oligonucleosomes at 0.1 uM after 24 hrs by ELISA; assay type: functional, cell-based; method in brief: as §1
A-431 [14] = assay: Induction of apoptosis in human A431 cells assessed as increase in histone-associated DNA fragments in oligonucleosomes at 0.1 uM after 24 hrs by ELISA; assay type: functional, cell-based; method in brief: as §1
MDA-MB-231 [15] = assay: Induction of apoptosis in human MDA-MB-231 cells assessed as increase in histone-associated DNA fragments in mononucleosomes at 0.1 uM after 24 hrs by ELISA; assay type: functional, cell-based; method in brief: as §1
MDA-MB-231 [16] = assay: Cell cycle arrest in human MDA-MB-231 cells assessed as accumulation of cells at G2/M phase at 0.1 to 1 uM after 24 hrs by propidium iodide staining-based FACS analysis; assay type: functional; method in brief: as §2
HaCaT [17] = assay: Induction of apoptosis in human HaCaT cells assessed as increase in histone-associated DNA fragments in oligonucleosomes at 0.1 uM after 24 hrs by ELISA; assay type: cell-based
Method in brief: (§6)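 HaCaT cells (2 × 10^4), grown in DMEM with 10% FBS, penicillin/streptomycin and 2 mM L-glutamine, exposed to compound (DMSO stock) for 24 h. Cells lysed, supernatant taken after centrifugation and incubated 2 h on a streptavidin-coated plate with anti-histone-biotin and anti-DNA-peroxidase. ABTS added for 30 min, A405 read. Output is enrichment factor vs control, mean ± SD of three independent experiments.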

[18] = Cytotoxicity against human CCD39Lu cells after 48 hrs by MTT assay; assay type: cell-based; method in brief: as §3
HaCaT [19] = assay: Cell cycle arrest in human HaCaT cells assessed as accumulation of cells at G2/M phase at 0.1 to 1 uM after 24 hrs by propidium iodide staining-based FACS analysis; method in brief: as §2
HaCaT [20] = assay: Cytotoxicity against human HaCaT cells after 48 hrs by MTT assay; assay type: cell-based; method in brief: as §3
A549 = assay: Cytotoxicity against human A549 cells after 48 hrs by MTT assay; assay type: functional, cell-based; conditions: A549, 48 h
HeLa [21] = assay: Induction of apoptosis in human HeLa cells assessed as increase in histone-associated DNA fragments in mononucleosomes at 0.1 uM after 24 hrs by ELISA; assay type: functional, cell-based; method in brief: as §1
SK-OV-3 [22] = assay: Cell cycle arrest in human SKOV3 cells assessed as accumulation of cells at G2/M phase at 0.1 to 1 uM after 24 hrs by propidium iodide staining-based FACS analysis; assay type: functional; method in brief: as §2
Tubulin [23] = assay: Inhibition of tubulin polymerization in human HaCaT cells assessed as micronuclei formation at 1 uM after 24 hrs by Hoechst 33258/FITC staining-based […]; assay type: cell-based; method in brief: as §5
MCF7 [24] = assay: Cell cycle arrest in human MCF7 cells assessed as accumulation of cells at G2/M phase at 0.1 to 1 uM after 24 hrs by propidium iodide staining-based FACS analysis; assay type: functional; method in brief: as §2
[25] = Inhibition of porcine tubulin polymerization after 1 hr by spectrophotometric analysis; design: species or system Sus scrofa
Method in brief: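 Polymerization was started by shifting from 4 °C to 37 °C, and absorbance was followed at 37 °C for 60 min. The vehicle served as control.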

MCF7 [26] = assay: Induction of apoptosis in human MCF7 cells assessed as increase in histone-associated DNA fragments in oligonucleosomes at 0.1 uM after 24 hrs by ELISA; assay type: functional, cell-based; method in brief: as §1
MCF7 [27] = assay: Cytotoxicity against human MCF7 cells after 48 hrs by MTT assay; assay type: functional, cell-based; conditions: MCF7, 48 h; method in brief: as §3
HaCaT [28] = assay: Induction of apoptosis in human HaCaT cells assessed as increase in histone-associated DNA fragments in mononucleosomes at 0.1 uM after 24 hrs by ELISA; assay type: cell-based; method in brief: as §6
HeLa [29] = assay: Induction of apoptosis in human HeLa cells after 24 hrs by FITC Annexin V/propidium iodide staining-based FACScan flow cytometric analysis; assay type: functional, cell-based; method in brief: as §4
SK-OV-3 [30] = assay: Induction of apoptosis in human SKOV3 cells assessed as increase in histone-associated DNA fragments in mononucleosomes at 0.1 uM after 24 hrs by ELISA; assay type: functional, cell-based; method in brief: as §1
HaCaT [31] = assay: Induction of apoptosis in human HaCaT cells after 24 hrs by FITC Annexin V/propidium iodide staining-based FACScan flow cytometric analysis; assay type: cell-based; method in brief: as §4
MCF7 [32] = assay: Induction of apoptosis in human MCF7 cells assessed as increase in histone-associated DNA fragments in mononucleosomes at 0.1 uM after 24 hrs by ELISA; assay type: functional, cell-based; method in brief: as §1
SK-OV-3 [33] = assay: Cytotoxicity against human SKOV3 cells after 48 hrs by MTT assay; assay type: functional, cell-based; conditions: SK-OV-3, 48 h; method in brief: as §3
Tubulin [34] = assay: Inhibition of tubulin polymerization in human HaCaT cells assessed as micronuclei formation at 1 uM after 24 hrs by ELISA; assay type: cell-based
MDA-MB-231 [35] = assay: Cytotoxicity against human MDA-MB-231 cells after 48 hrs by MTT assay; assay type: functional, cell-based; conditions: MDA-MB-231, 48 h; method in brief: as §3

COc1ccc(/C=C\c2cc(OC)c(OC)c(OC)c2)cc1O [COMBRETASTATIN A4]
Activity (SK-OV-3 [1]): Active | Activity (A-431 [2]): Active | Activity (A-431 [3]): Active | IC50 (A-431 [4]): 250 nM | Activity (MDA-MB-231 [5]): Dose-dependent effect | IC50 (HeLa [6]): 110 nM | inhibition (INH) (Tubulin [7]): Active | Activity (A-431 [8]): Dose-dependent effect | inhibition (INH) (Tubulin [9]): Active | Activity (SK-OV-3 [10]): Dose-dependent effect | Activity (MCF7 [11]): Dose-dependent effect | Activity (MDA-MB-231 [12]): Active | Activity (HeLa [13]): Active | Activity (A-431 [14]): Active | Activity (MDA-MB-231 [15]): Active | Activity (MDA-MB-231 [16]): Active | Activity (HaCaT [17]): Toxic | IC50 [18]: 9 nM | Activity (HaCaT [19]): Toxic | IC50 (HaCaT [20]): 190 nM | IC50 (A549): > 20000 nM | Activity (HeLa [21]): Active | Activity (SK-OV-3 [22]): Active | inhibition (INH) (Tubulin [23]): Active | Activity (MCF7 [24]): Active | IC50 [25]: 2720 nM | Activity (MCF7 [26]): Active | IC50 (MCF7 [27]): 170 nM | Activity (HaCaT [28]): Toxic | Activity (HeLa [29]): Dose-dependent effect | Activity (SK-OV-3 [30]): Active | Activity (HaCaT [31]): Dose-dependent effect | Activity (MCF7 [32]): Active | IC50 (SK-OV-3 [33]): 380 nM | inhibition (INH) (Tubulin [34]): Active | IC50 (MDA-MB-231 [35]): 560 nM
